# Laboratory results as given in BindingDB's records for doi:10.1016/j.bmc.2019.02.023 (Wesleyan University, 2019).
# Molecular target: Beta-lactamase (Enterobacter cloacae, UniProt P05364)
# Test: Irreversible inhibition of Enterobacter cloacae P99 beta-lactamase using cephalothin as substrate by spectrophotometric analysis
# Conditions: read-out: kon (M-1-s-1)
# How it was run: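 P99 class C β-lactamase (stock concentration by A280, ε 7.1 x 10⁴ M⁻¹cm⁻¹) incubated with inhibitor in 20 mM MOPS pH 7.5, 0.1% BSA, 25 °C. Aliquots diluted 1:50 into 300 μM cephalothin; initial rates followed at 270 nm over time. Titration: 150 nM enzyme with 0–2.0 μM inhibitor to end-point. Time-course and titration data fitted jointly to Scheme 2, k2 fixed at 100 s⁻¹, giving k1, k2/k3 and k_i.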
# Sequence of Beta-lactamase (P05364 whole entry): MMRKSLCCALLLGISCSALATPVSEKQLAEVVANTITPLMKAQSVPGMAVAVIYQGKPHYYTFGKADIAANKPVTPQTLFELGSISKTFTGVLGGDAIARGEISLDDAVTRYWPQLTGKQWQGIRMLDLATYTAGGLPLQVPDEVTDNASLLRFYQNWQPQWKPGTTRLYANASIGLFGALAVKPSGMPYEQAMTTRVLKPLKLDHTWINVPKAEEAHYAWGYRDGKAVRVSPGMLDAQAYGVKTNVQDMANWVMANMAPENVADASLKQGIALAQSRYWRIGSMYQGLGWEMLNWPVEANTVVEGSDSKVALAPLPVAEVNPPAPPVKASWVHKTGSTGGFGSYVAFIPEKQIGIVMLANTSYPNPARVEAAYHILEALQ
row,SMILES,kon [M⁻¹ s⁻¹]
1,O=C(NOC(=O)Oc1ccccc1)OCc1ccccc1,2000
2,N[C@H](CCCOC(=O)NOC(=O)Oc1ccccc1)C(=O)O,16000
3,CCCCOC(=O)NOC(=O)Oc1ccccc1,1100
4,O=C(O)CCCCOC(=O)NOC(=O)Oc1ccccc1,8500
5,O=C(NOC(=O)Oc1ccccc1)OCCc1ccccc1,1400
